An excerpt weighted towards active compounds, which were near 2.9% of everything screened.
SUMO HTRF inh = blocks human SUMOylation mediated by UBC9 | AID 2006 | inhibition, % at 35 µM | hit rate 0.36% among 290,000 | HTRF SUMOylation assay, SAE1/SAE2 + UBC9, in vitro; in the data active = inhibition above about 50%, passing the limit was not always enough
Target sequence (P63279 whole entry, looked up): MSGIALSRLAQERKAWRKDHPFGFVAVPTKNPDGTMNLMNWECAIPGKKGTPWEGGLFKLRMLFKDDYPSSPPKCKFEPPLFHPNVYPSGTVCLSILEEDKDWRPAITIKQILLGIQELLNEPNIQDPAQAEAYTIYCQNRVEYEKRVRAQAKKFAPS
SUMO Mot1 rescue = SUMOylation pathway inhibition by Mot1-301 growth rescue | S. cerevisiae Mot1-301 growth rescue, ATP luminescence, 38.5C; percent above DMSO median, 100 means doubled | growth rescue, % at 18.8 µM | hit rate 1% among 320,000;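 active = every valid replicate shows activation above 250% relative to neutral control wells; inactive = the rest, any valid replicate at or below 250%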;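 also: OY570 slx delta 5 strain wells were the positive control but not used for scaling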
IMP-1 inhibitor = inhibitors of Pseudomonas aeruginosa IMP-1 metallo-beta-lactamase; purified IMP-1, nitrocefin hydrolysis, epi-absorbance fluorescence; inhibition, % at 5.6 µM; hit rate 0.45% among 290,000;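 active = inhibition above the mean plus 3 SD of all compounds in the same screening run, cut at about 4.5% in these data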;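 also: 0% = IMP-1 with DMSO and 100% = DMSO wells lacking enzyme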
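System: purified IMP-1; amount: IMP-1 0.2 nM before substrate addition; compound: single dose, 5.6 µM; times: 25 °C, 15 min preincubation, 25 min reaction; signal: Epi-absorbance via hydrolysed-nitrocefin quenching of white-plate fluorescence, 480/530 nm, EDTA stop; benchmarks: DMSO with and without IMP-1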
VIM-2 inh = inhibitors of Pseudomonas aeruginosa VIM-2 metallo-beta-lactamase; purified VIM-2, nitrocefin hydrolysis, epi-absorbance fluorescence; inhibition, % at 5.6 µM; hit rate 0.89% among 290,000;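 active = inhibition above the mean of all tested compounds plus 3 SD, cutoff set per screening run, cut at about 7.5% in these data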;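 also: red hydrolysis product quenches plate fluorescence so inhibitors raise well fluorescence; 0% = enzyme with DMSO and 100% = DMSO without enzyme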
NALP1 inh = blocks the NALP1 inflammasome reconstituted in yeast | AID 2071 | S. cerevisiae NALP1/ASC/caspase-1 growth, X-gal OD620, 72 h | hit rate 0.61% among 280,000 | inhibition, % at 10 µM; in the data active = inhibition mostly above about 24%, no sharp cut-off; inactive = mostly below about 32%
DNA FID counter = fluorescent intercalator displacement, NS3 helicase counter-screen; DNA fluorescent intercalator displacement, fluorescence; inhibition, % at 7.9 µM; hit rate 0.17% among 290,000; AID 1845; in the data active = inhibition above about 37%;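 also: 0% = vehicle and 100% = reference compound; higher means more ethidium bromide displaced from hairpin DNA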
Active calls of the source: *; nt = not tested or not shown; + = active, no number.

SMILES	SUMO HTRF inh	SUMO Mot1 rescue	IMP-1 inhibitor	VIM-2 inh	NALP1 inh	DNA FID counter
CN(CC(=O)Nc1ccc(Cl)cc1)S(=O)(=O)c1cccc2cccnc12	0	-2	-2	-4	37*	-13
CCn1c(Cc2ccccc2)nnc1SCC(=O)Nc1ccccc1F	17	10	-1	-1	33*	-17
Cc1cc(C)cc(NC(=O)CSc2nc(CSc3ccc(Cl)cc3)cc(=O)[nH]2)c1	22	-3	-1	-1	34*	-5
Cc1cc(C)c(NC(=O)CNC(=O)COC(=O)CNC(=O)c2ccc(Cl)cc2Cl)c(C)c1	nt	7	nt	nt	nt	nt
CCCP(=O)(CCC)CCP(=O)(c1ccccc1)c1ccccc1	14	-4	-4	-2	14	-10
CCCCNC1=CC(=O)C(=O)c2ccccc21	91*	nt	-2	-2	7	-6
CC(=O)c1cccc(NC(=O)CN(C)S(=O)(=O)c2cccc3nsnc23)c1	-7	30	-1	1	32*	-2
COc1cc(C)c(/C=C(\C#N)C(=O)Nc2cccc(C)c2)cc1C(C)C	12	-7	-2	-4	13	-3
Cc1ccccc1C(=O)NC1CCN(CC(=O)Nc2ccc3c(c2)OCO3)CC1	-2	5	-1	-1	-4	-3
CCCC(=O)Nc1ccccc1NC(C)=O	-7	55	5.3*	-1	4	-4
Cc1ccc2nc(N3CCOCC3)c(C=O)c(=O)n2c1	5	-2	-4	-8	-20	-2
COc1cccc2c(=O)c3c(cnn3C)n(C)c12	33	32	-3	7	1	-1
Cc1cccc(NC(=O)C23CCC(C)(C(=O)O2)C3(C)C)c1 (centres undefined)	7	235	0	1	-4	-11
Cc1cccc(C(=O)OCC(=O)c2c(C)[nH]c3ccccc23)c1O	nt	58	nt	nt	nt	nt
CCn1c(Cc2ccccc2)nnc1SCC(=O)Nc1ccc(N)cc1	16	93	-2	1	-6	-7
Cc1cc(C)nc(N(C#N)CN2C(=O)c3ccccc3S2(=O)=O)n1	-10	-4	8.8*	4	-1	-5
COc1ccc2c3c(cccc13)C(=O)N(O)C2=O	1	-22	-3	9.0*	9	0
N#CCCn1nc(Cc2cccc3ccccc23)c(C#N)c1N	nt	331*	nt	nt	nt	nt
CC(C)n1cc(C(N)=S)c(=O)n(Cc2ccccc2)c1=O	9	42	6.3*	0	8	-10
NC(=O)c1cc(S(=O)(=O)N2CC=C(c3ccccc3)CC2)cs1	6	3	-3	-2	-4	-13
COC(=O)c1cccc(NC(=O)CCc2c(C)noc2C)c1	nt	1	nt	nt	nt	nt
Cc1cccc(-n2nc(CC#N)c(C#N)c2N)c1	10	159	-2	-3	-8	1
CC[C@@H](C)[C@H](CNC)NC[C@@H](Cc1cccc2ccccc12)NCCc1cccc(C(F)(F)F)c1	-30	-17	0	-2	6	33
CC(=O)OCCNc1cc(N2CCN(C)CC2)c2noc3c2c1C(=O)c1ccccc1-3	0	nt	-1	8.2*	-34	15
Cc1ccc(-c2nc(CN(C)C(C3CC3)C3CC3)c(C)o2)cc1	6	316*	-2	-2	7	-4
SMILES	SUMO HTRF inh	SUMO Mot1 rescue	IMP-1 inhibitor	VIM-2 inh	NALP1 inh	DNA FID counter
CCOC(=O)c1ccsc1NC(=O)c1ccco1	-9	-12	-1	9.1*	20	-14
COc1cc(NC(=O)NNC(=O)c2cc3occc3n2C)cc(OC)c1OC	-5	-16	-4	-4	1	-21
COc1ccccc1NC(=O)CON=C(N)CC(=O)NC1CCCCC1	nt	-1	nt	nt	nt	nt
O=C(O)CCNc1cc(N2CCN(C(=O)c3ccco3)CC2)c2noc3c2c1C(=O)c1ccccc1-3	-19	-22	7.0*	0	5	-13
CCCCNC(=O)CSc1nnc(Cc2ccccc2)n1CC	9	-9	4.5*	-1	-6	-16
CN(CC(=O)Nc1ccc(F)c(F)c1)S(=O)(=O)c1cccc2cccnc12	4	-23	-3	-1	10	-19
